Columns and labels:
Format in all cases: functional
CCRF-CEM = test: Cytotoxicity against human CCRF-CEM cells assessed as cell growth at 10 uM; conditions: read-out: Activity
Method in brief: (§1)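 Single-dose NCI-60 screen at 10 µM. Cells were grown in RPMI 1640 with 5% FBS and 2 mM L-glutamine, then treated for 48 h at 37 °C. Protein was measured by SRB staining with absorbance at 515 nm. Percentage growth was recorded, and inhibition percentage was calculated as 100 minus growth percentage.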

SF-295 = test: Cytotoxicity against human SF295 cells assessed as cell growth at 10 uM after 48 hrs by sulforhodamine B assay; conditions: SF-295, 48 h, read-out: Activity
SK-MEL-2 = test: Cytotoxicity against human SK-MEL-2 cells assessed as cell growth at 1 uM after 48 hrs by sulforhodamine B assay; conditions: SK-MEL-2, 48 h, read-out: Activity
T47D = test: Cytotoxicity against human T47D cells assessed as cell growth at 1 uM after 48 hrs by sulforhodamine B assay; conditions: read-out: Activity
OVCAR-8 = test: Cytotoxicity against human OVCAR8 cells assessed as cell growth at 0.01 uM after 48 hrs by sulforhodamine B assay; conditions: OVCAR-8, 48 h, read-out: Activity
SN12C = test: Cytotoxicity against human SN12C cells assessed as cell growth at 100 nM after 48 hrs by sulforhodamine B assay; conditions: read-out: Activity
[1] = Cytotoxicity against human […] cells assessed as cell growth at 10 uM; conditions: read-out: Activity
Method in brief: (§2)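 NCI-60 screen: cells grown in RPMI 1640 with 5% FBS and 2 mM L-glutamine, plated at 5000–40,000 cells/well according to doubling time, and preincubated 24 h at 37 °C, 5% CO2. The single 10 µM dose (DMSO stock) was added, then incubated 48 h. Cells were TCA-fixed and stained with 0.4% SRB, read at 515 nm, and growth % calculated against time-zero and control plates.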

CAKI-1 = test: Cytotoxicity against human Caki1 cells assessed as cell growth at 1 uM after 48 hrs by sulforhodamine B assay; conditions: CAKI-1, 48 h, read-out: Activity
HOP-92 = test: Cytotoxicity against human HOP92 cells assessed as cell growth at 10 uM; conditions: read-out: Activity; method in brief: as §1
HCC 2998 [2] = test: Cytotoxicity against human HCC2998 cells assessed as cell growth at 10 uM after 48 hrs by sulforhodamine B assay; conditions: HCC 2998, 48 h, read-out: Activity
SK-MEL-28 [3] = test: Growth inhibition of human SK-MEL-28 cells after 48 hrs by sulforhodamine B assay; conditions: SK-MEL-28, 48 h
Method in brief: (§3)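 NCI 60-cell screen, five-dose mode. Cells grown in RPMI 1640 with 5% FBS and 2 mM L-glutamine and plated at 5000-40,000 cells/well according to doubling time. After 24 h preincubation, a Tz plate was TCA-fixed. Five concentrations (10-fold or 1/2 log dilutions) were applied for 48 h at 37 °C. SRB staining read at 515 nm. IC50 taken from [(Ti-Tz)/(C-Tz)]×100 = 50.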

HCT-116 = test: Cytotoxicity against human HCT116 cells assessed as cell growth at 100 nM after 48 hrs by sulforhodamine B assay; conditions: HCT-116, 48 h, read-out: Activity
SR [4] = test: Cytotoxicity against human SR cells assessed as cell growth at 1 uM after 48 hrs by sulforhodamine B assay; conditions: read-out: Activity
MCF7 [5] = test: Cytotoxicity against human MCF7 cells assessed as cell growth at 10 uM after 48 hrs by sulforhodamine B assay; conditions: MCF7, 48 h, read-out: Activity
KM12 = test: Cytotoxicity against human KM12 cells assessed as cell growth at 10 uM; conditions: read-out: Activity; method in brief: as §2
ACHN = test: Cytotoxicity against human ACHN cells assessed as cell growth at 0.01 uM after 48 hrs by sulforhodamine B assay; conditions: read-out: Activity
RXF 393 [6] = test: Cytotoxicity against human RXF393 cells assessed as cell growth at 0.001 uM after 48 hrs by sulforhodamine B assay; conditions: RXF 393, 48 h, read-out: Activity
HCC 2998 [7] = test: Cytotoxicity against human HCC2998 cells assessed as cell growth at 100 nM after 48 hrs by sulforhodamine B assay; conditions: HCC 2998, 48 h, read-out: Activity
NCI-H226 [8] = test: Cytotoxicity against human NCI-H226 cells assessed as cell growth at 10 uM after 48 hrs by sulforhodamine B assay; conditions: NCI-H226, 48 h, read-out: Activity
SR [9] = test: Cytotoxicity against human SR cells assessed as cell growth at 100 nM after 48 hrs by sulforhodamine B assay; conditions: read-out: Activity
NCI-H226 [10] = test: Cytotoxicity against human NCI-H226 cells assessed as cell growth at 100 nM after 48 hrs by sulforhodamine B assay; conditions: NCI-H226, 48 h, read-out: Activity
RXF 393 [11] = test: Cytotoxicity against human RXF393 cells assessed as cell growth at 100 nM after 48 hrs by sulforhodamine B assay; conditions: RXF 393, 48 h, read-out: Activity
MCF7 [12] = test: Cytotoxicity against human MCF7 cells assessed as cell growth at 100 nM after 48 hrs by sulforhodamine B assay; conditions: MCF7, 48 h, read-out: Activity
DU-145 = test: Cytotoxicity against human DU145 cells assessed as cell growth at 0.01 uM after 48 hrs by sulforhodamine B assay; conditions: DU-145, 48 h, read-out: Activity
NCI-H226 [13] = test: Growth inhibition of human NCI-H226 cells after 48 hrs by sulforhodamine B assay; conditions: NCI-H226, 48 h; method in brief: as §3
SR [14] = test: Cytotoxicity against human SR cells assessed as cell growth at 0.001 uM after 48 hrs by sulforhodamine B assay; conditions: read-out: Activity
RXF 393 [15] = test: Growth inhibition of human RXF393 cells after 48 hrs by sulforhodamine B assay; conditions: RXF 393, 48 h; method in brief: as §3
RXF 393 [16] = test: Cytotoxicity against human RXF393 cells assessed as cell growth at 10 uM after 48 hrs by sulforhodamine B assay; conditions: RXF 393, 48 h, read-out: Activity
MCF7 [17] = test: Cytotoxicity against human MCF7 cells assessed as cell growth at 0.001 uM after 48 hrs by sulforhodamine B assay; conditions: MCF7, 48 h, read-out: Activity
HCC 2998 [18] = test: Growth inhibition of human HCC2998 cells after 48 hrs by sulforhodamine B assay; conditions: HCC 2998, 48 h; method in brief: as §3
SK-MEL-28 [19] = test: Cytotoxicity against human SK-MEL-28 cells assessed as cell growth at 1 uM after 48 hrs by sulforhodamine B assay; conditions: SK-MEL-28, 48 h, read-out: Activity
SR [20] = test: Cytotoxicity against human SR cells assessed as cell growth at 0.01 uM after 48 hrs by sulforhodamine B assay; conditions: read-out: Activity
MDA-MB-435 = test: Cytotoxicity against human MDA-MB-435 cells assessed as cell growth at 0.01 uM after 48 hrs by sulforhodamine B assay; conditions: MDA-MB-435, 48 h, read-out: Activity
SK-MEL-28 [21] = test: Cytotoxicity against human SK-MEL-28 cells assessed as cell growth at 0.001 uM after 48 hrs by sulforhodamine B assay; conditions: SK-MEL-28, 48 h, read-out: Activity
[22] = Cytotoxicity against human […] cells assessed as cell growth at 10 uM after 48 hrs by sulforhodamine B assay; conditions: read-out: Activity
[23] = read-out: LC50 (the source's name)

COc1cc(C)cc(-c2c(-c3ccnc(-c4ccc(N(C)C)cc4)c3)cnn2CC#N)c1
growth at 10 µM (CCRF-CEM): 3.55% | growth at 10 µM (SF-295): -30% | growth at 1 µM (SK-MEL-2): 11% | growth at 1 µM (T47D): 19% | growth at 0.01 µM (OVCAR-8): 28% | growth at 0.1 µM (SN12C): 28% | growth at 10 µM [1]: 0.08% | growth at 1 µM (CAKI-1): -21% | growth at 10 µM (HOP-92): 29.1%

COc1cc(C)cc(-c2nn(CC#N)cc2-c2ccc(-c3cccc(C(C)=O)c3)nc2)c1
growth at 10 µM (CCRF-CEM): 15.4% | growth at 10 µM (HCC 2998 [2]): -62% | GI50 (SK-MEL-28 [3]): 3.63 µM | TGI (SK-MEL-28 [3]): 93.6 µM | CC50 (SK-MEL-28 [3]; [23]): > 100 µM | growth at 0.1 µM (HCT-116): 78% | growth at 1 µM (SR [4]): 22% | growth at 10 µM (MCF7 [5]): -28% | growth at 1 µM (SK-MEL-2): 22% | growth at 10 µM (KM12): 34.1% | growth at 0.01 µM (ACHN): 90% | growth at 1 µM (T47D): -7% | growth at 0.001 µM (RXF 393 [6]): 90% | growth at 0.1 µM (HCC 2998 [7]): 81% | growth at 10 µM (NCI-H226 [8]): -3% | growth at 0.1 µM (SR [9]): 57% | growth at 0.1 µM (NCI-H226 [10]): 86% | growth at 0.1 µM (RXF 393 [11]): 73% | growth at 0.1 µM (MCF7 [12]): 69% | growth at 0.01 µM (DU-145): 98% | GI50 (NCI-H226 [13]): 4.29 µM | TGI (NCI-H226 [13]): 82.3 µM | CC50 (NCI-H226 [13]; [23]): > 100 µM | growth at 0.001 µM (SR [14]): 97% | GI50 (RXF 393 [15]): 1.49 µM | LC50 (concentration killing 50% of the starting cells) (RXF 393 [15]): 8.62 µM | TGI (RXF 393 [15]): 3.59 µM | growth at 10 µM (RXF 393 [16]): -58% | growth at 0.001 µM (MCF7 [17]): 94% | GI50 (HCC 2998 [18]): 2.08 µM | TGI (HCC 2998 [18]): 6.77 µM | CC50 (HCC 2998 [18]; [23]): 54.4 µM | growth at 1 µM (SK-MEL-28 [19]): 31% | growth at 0.01 µM (SR [20]): 103% | growth at 0.01 µM (OVCAR-8): 88% | growth at 0.1 µM (SN12C): 91% | growth at 10 µM [1]: 17.7% | growth at 0.01 µM (MDA-MB-435): 94% | growth at 0.001 µM (SK-MEL-28 [21]): 92% | growth at 10 µM (HOP-92): 48.4% | growth at 10 µM [22]: -21%

Reference: ChEMBL document CHEMBL1165950, “Design and synthesis of new potent anticancer pyrazoles with high FLT3 kinase inhibitory selectivity” (Bioorg Med Chem, 2010)
